Measurements from ChEMBL document CHEMBL1141563, “Novel inhibitors of the Gardos channel for the treatment of sickle cell disease” (J Med Chem, 2008).
Values after ≈ are worked out from the molar mass of the structure shown.

Experiments:
[1] = biological target: T1, Intermediate conductance calcium-activated potassium channel protein 4 (Homo sapiens, UniProt O15554); experiment: Inhibition of Gardos channel in human RBC assessed as inhibition of ionomycin-stimulated [86Rb] efflux
Liver = experiment: Intrinsic clearance in rat liver microsome S9 fraction as % compound remaining after incubation; type: ADME, subcellular
[2] = Solubility by shake-flask method; type: physicochemical
How it was run: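 Modified shake-flask method: about 1 mg compound shaken overnight in 1 mL PBS, pH 6.8. Supernatant analysed by LC/MS/MS; 2 measurements.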

Mus musculus [3] = experiment: Effect on gardos channel activity in SAD1 mouse model at 10 mg/kg, po bid after 11 days; type: functional
Mus musculus [4] = experiment: Effect on gardos channel activity in SAD1 mouse model at 10 mg/kg, po bid after 21 days; type: functional
Mus musculus [5] = experiment: Effect on mean corpuscular hemoglobin concentration in SAD1 mouse model at 10 mg/kg, po bid after 11 days; type: functional
How it was run: (§1)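 Transgenic SAD-1 mice of both sexes, 3–6 months, 25–30 g, given vehicle or compound by oral gavage twice daily. Blood parameters taken at baseline and at days 7 and 14 (20 mg/kg arm) or days 11 and 21 (10 mg/kg arm). Hematocrit measured by micro-Hct centrifugation; cells washed three times in PBS (330 mOsm) at 25 °C.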

Mus musculus [6] = experiment: Effect on mean corpuscular hemoglobin concentration in SAD1 mouse model at 10 mg/kg, po bid after 21 days; type: functional; how it was run: as §1
Mus musculus [7] = experiment: Effect on hematocrit levels in SAD1 mouse model at 10 mg/kg, po bid after 11 days; type: functional; how it was run: as §1
Mus musculus [8] = experiment: Effect on hematocrit levels in SAD1 mouse model at 10 mg/kg, po bid after 21 days; type: functional; how it was run: as §1
[9] = Bioavailability in Sprague-Dawley rat at 1 mg/kg, iv or 10 mg/kg, po; type: ADME, organism-based; conditions: in vivo
How it was run: (§2)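 Male Sprague-Dawley rats (251–299 g), n = 3 per time point. Dosed 1 mg/Kg IV by tail vein in PEG-400/cremophor-EL, or 10 mg/Kg by oral gavage in 0.5% aqueous methylcellulose. Plasma sampled 0.08–24 h (IV) or 0.5–24 h (PO) and quantified by LC-MS, LLOQ 1 ng/mL. Noncompartmental analysis; Cmax and Tmax read from the data; AUC by linear-log trapezoidal rule.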

[10] = Half life in Sprague-Dawley rat at 1 mg/kg, iv or 10 mg/kg, po; type: ADME, organism-based; conditions: in vivo; how it was run: as §2
[11] = Tmax in Sprague-Dawley rat at 1 mg/kg, iv or 10 mg/kg, po; type: ADME, organism-based; conditions: in vivo; how it was run: as §2
[12] = Cmax in Sprague-Dawley rat at 1 mg/kg, iv or 10 mg/kg, po; type: ADME, organism-based; conditions: in vivo; how it was run: as §2
CYP3A4 = CYP3A4 (Homo sapiens, UniProt P08684); experiment: Inhibition of CYP3A4 at 10 uM; type: ADME
Mus musculus [13] = experiment: Effect on gardos channel activity in SAD1 mouse model assessed by measuring [86Rb]/L of cells at 20 mg/kg, po bid after 7 days; type: functional
Mus musculus [14] = experiment: Effect on gardos channel activity in SAD1 mouse model assessed by measuring [86Rb]/L of cells at 20 mg/kg, po bid after 14 days; type: functional
Mus musculus [15] = experiment: Effect on mean corpuscular hemoglobin concentration in SAD1 mouse model at 20 mg/kg, po bid after 7 days; type: functional; how it was run: as §1
Mus musculus [16] = experiment: Effect on mean corpuscular hemoglobin concentration in SAD1 mouse model at 20 mg/kg, po bid after 14 days; type: functional; how it was run: as §1
Mus musculus [17] = experiment: Effect on hematocrit levels in SAD1 mouse model at 20 mg/kg, po bid after 7 days; type: functional; how it was run: as §1
Mus musculus [18] = experiment: Effect on hematocrit levels in SAD1 mouse model at 20 mg/kg, po bid after 14 days; type: functional; how it was run: as §1
hERG (KCNH2) = hERG (KCNH2) (Homo sapiens, UniProt Q12809); experiment: Inhibition of human ERG at 10 uM
[19] = biological target: T1, Intermediate conductance calcium-activated potassium channel protein 4; experiment: Inhibition of Gardos channel in human RBC assessed as […] at 10 uM

CYP3A4, sequence (P08684 whole entry): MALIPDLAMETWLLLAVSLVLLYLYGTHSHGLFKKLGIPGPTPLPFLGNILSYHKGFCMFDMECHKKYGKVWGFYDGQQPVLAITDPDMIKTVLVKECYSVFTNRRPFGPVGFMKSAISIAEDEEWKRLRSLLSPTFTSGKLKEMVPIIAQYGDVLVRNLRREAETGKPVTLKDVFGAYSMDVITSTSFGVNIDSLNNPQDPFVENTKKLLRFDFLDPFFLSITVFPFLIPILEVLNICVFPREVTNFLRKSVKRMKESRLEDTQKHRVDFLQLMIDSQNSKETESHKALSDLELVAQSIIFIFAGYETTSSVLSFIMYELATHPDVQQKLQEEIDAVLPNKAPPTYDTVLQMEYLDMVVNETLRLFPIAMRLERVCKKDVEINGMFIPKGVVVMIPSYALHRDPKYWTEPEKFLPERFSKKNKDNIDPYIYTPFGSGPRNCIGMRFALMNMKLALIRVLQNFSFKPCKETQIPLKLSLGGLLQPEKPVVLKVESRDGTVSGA
T1 sequence (O15554 whole entry): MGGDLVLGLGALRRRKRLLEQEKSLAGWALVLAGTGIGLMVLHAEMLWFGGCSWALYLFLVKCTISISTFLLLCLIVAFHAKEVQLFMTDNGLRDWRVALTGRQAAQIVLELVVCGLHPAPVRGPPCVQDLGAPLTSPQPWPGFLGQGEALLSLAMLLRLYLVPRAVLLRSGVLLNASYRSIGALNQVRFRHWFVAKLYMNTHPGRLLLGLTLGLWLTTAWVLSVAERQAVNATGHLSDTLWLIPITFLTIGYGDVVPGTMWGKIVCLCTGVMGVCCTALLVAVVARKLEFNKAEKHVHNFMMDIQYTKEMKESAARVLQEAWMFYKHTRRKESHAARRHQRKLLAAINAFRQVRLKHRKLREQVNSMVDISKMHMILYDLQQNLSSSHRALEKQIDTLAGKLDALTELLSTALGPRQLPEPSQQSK
hERG (KCNH2), sequence (Q12809 whole entry): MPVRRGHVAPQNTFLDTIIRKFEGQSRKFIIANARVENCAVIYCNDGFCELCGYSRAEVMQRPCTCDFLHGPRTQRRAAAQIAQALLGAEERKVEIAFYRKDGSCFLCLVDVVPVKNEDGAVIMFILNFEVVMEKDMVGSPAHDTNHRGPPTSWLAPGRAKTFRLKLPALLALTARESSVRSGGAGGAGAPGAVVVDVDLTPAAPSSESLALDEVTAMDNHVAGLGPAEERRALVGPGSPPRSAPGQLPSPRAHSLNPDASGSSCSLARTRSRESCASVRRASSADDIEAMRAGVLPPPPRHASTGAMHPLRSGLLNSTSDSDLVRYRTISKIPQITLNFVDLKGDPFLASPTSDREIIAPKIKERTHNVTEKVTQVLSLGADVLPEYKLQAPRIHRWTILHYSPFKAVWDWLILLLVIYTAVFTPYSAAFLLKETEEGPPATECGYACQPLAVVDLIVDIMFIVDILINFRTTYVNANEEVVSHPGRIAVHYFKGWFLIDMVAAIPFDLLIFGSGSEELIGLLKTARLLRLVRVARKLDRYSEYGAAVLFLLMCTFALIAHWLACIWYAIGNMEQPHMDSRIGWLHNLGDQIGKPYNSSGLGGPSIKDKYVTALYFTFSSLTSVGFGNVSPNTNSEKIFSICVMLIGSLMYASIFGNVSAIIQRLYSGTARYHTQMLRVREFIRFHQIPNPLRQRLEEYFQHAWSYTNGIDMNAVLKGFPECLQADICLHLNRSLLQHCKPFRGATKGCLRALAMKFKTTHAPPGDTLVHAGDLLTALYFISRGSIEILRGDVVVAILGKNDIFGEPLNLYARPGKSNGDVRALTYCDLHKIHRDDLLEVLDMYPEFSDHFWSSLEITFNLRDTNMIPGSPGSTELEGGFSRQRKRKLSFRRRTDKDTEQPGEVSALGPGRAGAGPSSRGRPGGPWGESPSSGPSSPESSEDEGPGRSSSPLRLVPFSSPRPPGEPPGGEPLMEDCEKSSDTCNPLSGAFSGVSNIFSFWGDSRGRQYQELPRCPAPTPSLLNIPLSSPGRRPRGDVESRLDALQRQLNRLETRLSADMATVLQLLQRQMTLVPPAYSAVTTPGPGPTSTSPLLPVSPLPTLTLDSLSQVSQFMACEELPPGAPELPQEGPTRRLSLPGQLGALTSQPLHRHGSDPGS

SMILES | IC50 [1] [µM] | Compound remaining (Liver) [%] | solubility thermodynamic [2] [µM] | other results
NC(=O)C(c1ccc(F)cc1)(c1ccc(F)cc1)c1ccc(F)cc1 | 0.014 | 25 | 2.6 (≈ 0.887 µg/mL) | –
NC(=O)C(c1ccc(F)cc1)(c1cccc(F)c1)c1cccc(F)c1 | 0.015 | – | – | –
NC(=O)C(c1ccccc1)(c1ccccc1)c1ccccc1F | – | 61 | 10.6 (≈ 3.24 µg/mL) | –
NC(=O)C(c1ccc(F)cc1)(c1ccc(F)cc1)c1cccc(F)c1 | 0.017 | 19 | 4.1 (≈ 1.4 µg/mL) | –
COC(=O)C(c1ccccc1)(c1ccccc1)c1ccccc1 | 0.33 | – | – | –
NC(=O)C(c1ccccc1)(c1ccccc1)c1ccc(F)cc1F | – | 44 | 1.8 (≈ 0.582 µg/mL) | –
CCNC(=O)C(c1ccccc1)(c1ccccc1)c1ccccc1 | 1.75 | – | – | –
CN(C)C(=O)C(c1ccccc1)(c1ccccc1)c1ccccc1 | 3.15 | – | – | –
NC(=O)C(c1cccc(F)c1)(c1cccc(F)c1)c1cccc(F)c1 | 0.013 | 36 | 3.4 (≈ 1.16 µg/mL) | –
NC(=O)C(c1ccccc1)(c1ccccc1)c1ccc(F)c(F)c1 | 0.014 | 63 | 4.3 (≈ 1.39 µg/mL) | –
NC(=O)C(c1ccccc1)(c1cccc(F)c1)c1cccc(F)c1 | – | 43 | 1.2 (≈ 0.388 µg/mL) | –
c1ccc(C(C2=NCCO2)(c2ccccc2)c2ccccc2)cc1 | 4.3 | – | – | –
NC(=O)C(c1ccccc1)(c1ccc(F)cc1)c1ccc(F)cc1 [SENICAPOC] | – | 51 | 3.8 (≈ 1.23 µg/mL) | Activity (Mus musculus [3]): 3 mmol; Activity (Mus musculus [4]): 1.5 mmol; Activity (Mus musculus [5]): 29.5 g/dL; Activity (Mus musculus [6]): 30.3 g/dL; Activity (Mus musculus [7]): 50.9%; Activity (Mus musculus [8]): 49.9%; bioavailability [9]: 51%; half-life [10]: 1 h; Tmax [11]: 4 h; Cmax [12]: 400 ng/mL; inhibition at 10 µM (CYP3A4): < 20%
NC(=O)C(c1ccccc1)(c1ccccc1F)c1ccccc1F | 0.03 | 48 | > 31 | –
NC(=O)C(c1ccccc1)(c1ccc(F)cc1)c1ccccc1F (stereo unspecified) | 0.009 | 40 | 5.8 (≈ 1.88 µg/mL) | half-life [10]: 2.5 h; Tmax [11]: 2 h; Cmax [12]: 250 ng/mL; inhibition at 10 µM (CYP3A4): < 20%; Activity (Mus musculus [13]): 4 mmol; Activity (Mus musculus [14]): 2 mmol; Activity (Mus musculus [15]): 34 g/dL; Activity (Mus musculus [16]): 27 g/dL; Activity (Mus musculus [17]): 44.5%; Activity (Mus musculus [18]): 47%
CNC(=O)C(c1ccccc1)(c1ccccc1)c1ccccc1 | 0.55 | – | – | inhibition at 10 µM (hERG (KCNH2)): < 20%; inhibition at 10 µM (CYP3A4): < 20%
NC(=O)C(c1ccc(F)cc1)(c1ccc(F)cc1)c1ccccc1F | 0.01 | 62 | 8.3 (≈ 2.83 µg/mL) | –
O=C(O)C(c1ccccc1)(c1ccccc1)c1ccccc1 | > 10 | – | – | –
O=C1Nc2ccccc2C1(c1ccccc1)c1ccccc1 | – | – | – | inhibition [19]: < 20%
NC(=O)C(c1ccccc1)(c1ccccc1)c1ccc(F)cc1 | 0.04 | 58 | 2.9 (≈ 0.886 µg/mL) | –
NC(=O)C(c1ccc(F)cc1)(c1ccccc1F)c1ccccc1F | 0.015 | 46 | 6.8 (≈ 2.32 µg/mL) | –
